From PubChem BioAssay AID1899 (The Scripps Research Institute Molecular Screening Center, 2009) come the findings set out here.

Structures are written as SMILES. In all, about 300,000 compounds went through this assay and about 1,000 (0.33%) were called active. This is one part of a sample in which actives are shown more often than they occur.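 How the source made its calls: active means inhibition above the mean of all tested compounds plus 3 SD, set per screening campaign (cut at about 45% in these data); inactive means the rest.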

The test has as its system HCV core protein (residues 1-106) dimerization. The test can be described thus: inhibitors of HCV core protein dimerization, primary screen, biochemical, TR-FRET, high-throughput (AID 1899). The settings on record: TR-FRET GST/Flag-core106 dimerization, 1536-well; at 5 µM; active compounds read high. In a few lines:
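test system = GST/Flag-tagged HCV core106 proteins | probe or stimulus = Eu donor and XL665 acceptor anti-tag antibodies | times = compound-protein-antibody incubation 4 h at 22.5 °C | signal = TR-FRET, excitation 340 nm, emission 617 and 671 nm | measure = percent inhibition of core106 dimerization signal | controls = wells lacking GST-core106 and wells with excess unlabelled core106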
(In general: Time-resolved FRET reads energy transfer from a long-lived donor to a nearby acceptor.)
As a reminder, the inhibition is the change of the read-out against control, counted positive when it falls. With `COc1ccc(OC)c(NC(=O)N[C@H](Cc2ccccc2)C(=O)NN)c1`, the inhibition is -4.04% (inactive). For `CCOC(=O)N1CCN(Cc2nc3ccc([N+](=O)[O-])cc3c(=O)n2-c2cccc(OC)c2)CC1`, the inhibition is 0.84% (inactive). Take `CCOc1ccc(NC(=O)c2ccc(NC(=O)COC(=O)c3ccc(NC(=O)CC#N)cc3)cc2)cc1`: the inhibition is 62.4% (active).

`COc1ccc(S(=O)(=O)N2CCN(c3ncnc4c(-c5ccccc5)nsc34)CC2)cc1`: the inhibition is 5.78% (inactive).

Regarding `O=C(Cc1ccc(S(=O)(=O)N2CCCC2)s1)NC1CCCCCC1`, the inhibition is 48% (active). Regarding `COc1ccc(/C=N\NC(=O)c2sc(N)nc2C)cc1OC`, the inhibition is 1.3% (inactive).

`CCC(C)(C)n1nnnc1CN1CCN(c2nc3ccc(C)cc3cc2C#N)CC1`: the inhibition is 20.6% (inactive). With `COc1ccc(OC)c(CNC(=O)c2cc(=O)[nH]c3ccc(S(=O)(=O)N4CCCC4)cc23)c1`, the inhibition is 0.99% (inactive). The same measure for `O=C(CCc1ccccc1)Nc1ccc(NC(=O)C2CC2)nc1`: 3.25% (inactive). On to `CC1CCCN(c2ccc(C(=O)NCCc3ccccc3)cn2)C1` (stereo unspecified), for which the inhibition was -2.49% (inactive). The same measure for `CCC(c1nnnn1Cc1ccco1)N(CCc1ccccc1)Cc1cc2ccc(OC)cc2[nH]c1=O` (stereo unspecified): 14.3% (inactive); for `Cc1cc(/C=C2/C(=N)N3C(=NC2=O)SN=C3S(C)(=O)=O)c(C)n1-c1ccccc1`: 18.8% (inactive). The same measure for `Cc1ccc(NC(=O)c2c(NC(=O)CCC(=O)O)sc3c2CCCCC3)cc1`: 47.6% (active). Turning to `CC(=O)c1ccc(S(=O)(=O)N2CCN(c3nc4c(C)c(C)ccc4cc3C#N)CC2)cc1`, the inhibition is 60.9% (active).

Take `COc1ccc(S(=O)(=O)N/N=C\c2ccc(OC)c(COc3ccc(C)cc3[N+](=O)[O-])c2)cc1`: the inhibition was 56% (active).

With `O=[N+]([O-])C(=c1ccc2c(c1)N1C3=C(CCCC3)CC3CCCCC31N=2)[N+](=O)[O-]` (stereo unspecified), the inhibition is 62.9% (active). `Cc1nn(CC(=O)N/N=C/c2ccc(F)cc2)c(C)c1[N+](=O)[O-]`: the inhibition is -5.44% (inactive). For the compound `Cc1ccc2nc(-c3ccncc3)cc(C(=O)Nc3ccncc3)c2c1`, the inhibition was 8.74% (inactive).

In the case of `CCOC(=O)c1c(C)[nH]c(C2=NNC(=NC(C)COC)SC2)c1C` (stereo unspecified), the inhibition was -2.46% (inactive).

Consider `CNc1nnc(-c2ccco2)s1`, for which the inhibition was -7.57% (inactive). With `Cc1ccc(S(=O)(=O)c2c[nH]c3ccc(Cl)cc3c2=O)cc1`, the inhibition was 0.6% (inactive). The same measure for `COC(=O)c1ccc2c(=O)n(CCN3CCOCC3)c(SCC(=O)Nc3cccc(OC)c3)nc2c1`: -0.68% (inactive); for `Cn1cc(-c2ccccc2)cc(C#N)c1=O`: 7.52% (inactive); for `C[C@H]1CCC(=O)N([C@H](CSc2ccccc2)Cc2ccccc2)CC1`: -3.23% (inactive). In the case of `C=CCOC(=O)C1=C(C)OC(N)=C(C#N)C1c1ccc(F)cc1` (stereo unspecified), the inhibition was -4.37% (inactive). As for `O=C(Cc1ccc(S(=O)(=O)N2CCOCC2)s1)NCCC(c1ccccc1)c1ccccc1`, the inhibition is 44.1% (inactive). As to `CCOC(=O)C(=CNNc1ccsc1C(=O)OC)C(=O)OCC`, the inhibition was -1.96% (inactive). For `O=C(Nc1ccccc1C(=O)O)c1ccc(N2C(=O)C3CC=CCC3C2=O)cc1` (stereo unspecified), the inhibition is -0.72% (inactive).

Consider `Cc1ccc(-n2ncc3c2CC(C)(C)CC3NC(=O)CCc2cnn(C)c2)cc1` (stereo unspecified), for which the inhibition is -3.34% (inactive). For the compound `Cc1ccc(S(=O)(=O)NCCC(=O)OCC(=O)N(C)c2ccccc2)cc1`, the inhibition is -0.65% (inactive). As to `COc1ccc(/C=N/NC(=O)c2ccc(Cl)cc2)cc1COC(C)=O`, the inhibition was -6.24% (inactive). The result for `COc1ccc(C(=O)COC(=O)Cn2cnc3c2c(=O)n(C)c(=O)n3C)c(OC)c1` reads -0.66% (inactive). The result for `O=C1COc2ccc(NC(=O)N3CCN(c4ccc(F)cc4)CC3)cc2N1` reads -3.43% (inactive); that for `CCCc1nc2c(c(=O)c3ccccc3n2C)c(=O)n1-c1cc(C)cc(C)c1`, 16.2% (inactive); that for `COc1ccc(/C=N/NC(=O)c2cc(-c3cccc(C)c3)nc3ccccc23)cc1O`, 4.37% (inactive). The result for `CC(C)c1ccc(N2CC(C(=O)Nc3nccs3)CC2=O)cc1` (stereo unspecified) reads 3.92% (inactive); that for `Cc1ccc(Cc2cnc(NC(=O)/C(C#N)=C/c3ccc(-c4cccc([N+](=O)[O-])c4)o3)s2)cc1`, 46.7% (active). For the compound `O=C1Nc2cc(C(=O)N3CCN(c4ccc(F)cc4)CC3)ccc2NC1CSCc1cccc(F)c1` (stereo unspecified), the inhibition was 17.5% (inactive).

As for `Cc1nc2c(c(C)nn2-c2ccccc2)c(C)c1C`, the inhibition is -4.33% (inactive). As to `Cn1cccc1C(=O)NC(=O)COC(=O)Cc1coc2ccc3ccccc3c12`, the inhibition is 60.3% (active). As to `O=C(CCCN1C(=O)/C(=C/c2ccccc2)SC1=S)Nc1ccc(O)cc1`, the inhibition is 0.73% (inactive). `Fc1cccc(Cl)c1CSc1ccc(-c2ccco2)nn1`: the inhibition is 19.9% (inactive). In the case of `CCOC(=O)c1cc(C#N)c(N2CCCCC2)nc1-c1ccccc1`, the inhibition is 13.8% (inactive).

Consider `O=C(N/N=C/c1ccc(O)cc1)/C(=C/c1ccc([N+](=O)[O-])cc1)NC(=O)c1ccccc1`, for which the inhibition is 10.4% (inactive). The same measure for `COc1ccccc1N(CC(=O)Nc1ccc(C(F)(F)F)cc1)S(C)(=O)=O`: -4.98% (inactive). As to `COc1ccc(S(=O)(=O)N2CCOC2CNC(=O)C(=O)NCc2ccc(F)cc2)cc1` (stereo unspecified), the inhibition was -0.93% (inactive). `CCC(c1nnnn1Cc1ccco1)N(Cc1cc2cc(OC)ccc2[nH]c1=O)C1CCCCC1` (stereo unspecified): the inhibition was 53.5% (active). Turning to `CCCC(=O)Nc1ccc2c(c1)nc(CCNC(=O)c1ccco1)n2C`, the inhibition is -7.25% (inactive).

Take `Cc1c(-c2cccc(Cl)c2)nc2ccccc2c1C(=O)OCC(=O)N(C)C1CCS(=O)(=O)C1` (stereo unspecified): the inhibition is 1.86% (inactive). For the compound `COC(=O)CCCC1=CC2=CC(=O)C(C)(OC(=O)c3cccs3)C(=O)C2=CN1c1cccc(C#N)c1` (stereo unspecified), the inhibition is 47.4% (active). As to `CC(C)c1ccccc1OCC(O)CN(CC(O)COc1cccc2ccccc12)C(C)C` (stereo unspecified), the inhibition is -10.3% (inactive). With `COc1ccc(OCC(=O)Nc2nnc(-c3ccco3)s2)cc1`, the inhibition is 54.1% (active). For the compound `CC(C)NC(=O)NC(=O)COC(=O)c1ccc(NC(=O)CC#N)cc1`, the inhibition is -2.82% (inactive).

For the compound `O=C(NCc1cccs1)c1cc(-c2ccccn2)nc2ccc(Br)cc12`, the inhibition was 49.3% (active). Turning to `Cc1ccc(NC(=O)CN(C)C(=O)COC(=O)C(C)(C)Oc2ccc(Cl)cc2)cc1`, the inhibition was 2.08% (inactive).

For the compound `C=CCOc1ccc(Cl)cc1CNCCCN1CCOCC1`, the inhibition is 12.2% (inactive).
